We go through 60 molecules from PubChem BioAssay AID504382 (The Scripps Research Institute Molecular Screening Center, 2011).

Hit rate of the full screen: of about 2,500 compounds, about 460 (18%) were called active.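 How the source made its calls: active means mean activation above a cutoff of low control average plus 3 SD from the earlier screen (cut at about 12% in these data); inactive means the rest.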 A selection follows.

The assay is described as follows: compound fluorescence interference without thin filaments, confirmation, artefact control for cardiac RTF calcium sensitizer project, biochemical (AID 504382). Particulars: IANBD fluorescence interference counterscreen, buffer, EC20 Ca2+; at 7.2 µM; active compounds read high; scaled: EC20 calcium 0, EC100 calcium 100. Summed up: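 Medium: MOPS buffer, 190 mM, with KCl, MgCl2, EGTA, NTA, DTT, pH 7.20; Dosing: one dose of 7.2 µM, 0.7% DMSO; Probe or stimulus: calcium at EC20 level, 0.472 mM final; Incubation: 15 min, 25 °C; Evaluation: compound fluorescence interference relative to control well signal range; Signal: fluorescence, 480/540 nm.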
In general terms: The purpose of a counterscreen is to sort out artefacts and off-target activity.
In the case of `Cc1noc(C)c1S(=O)(=O)N(C)C[C@H]1Oc2ccc(NC(=O)CCC(F)(F)F)cc2C(=O)N([C@H](C)CO)C[C@@H]1C`, the fluorescence artifact activation is 0.08% (inactive).

`Cn1cccc1Cc1nnc(SCC(=O)Nc2ccc(F)cc2F)n1-c1ccc(F)cc1`: the fluorescence artifact activation is 1.86% (inactive).

As to `COc1ccc(N/C=C2\C(=O)CCc3c2oc2cc(Cl)c(O)c(Cl)c32)cc1`, the fluorescence artifact activation was 12.7% (active).

As to `O=C(Nc1ccc2c(c1)OCCO2)c1cccc(Cl)c1Cl`, the fluorescence artifact activation was 13.6% (active).

In the case of `CC(C)n1cnc2c(NCc3ccccc3)cc(N[C@H](C)CO)cc21`, the fluorescence artifact activation was -0.08% (inactive).

For `CCCNC(=S)N1CCC(NC(=O)C23CC4CC(CC(C4)C2)C3)CC1`, the fluorescence artifact activation was 0.09% (inactive).

For the molecule `CC(C)CN1CCN(Cc2cccn2-c2ccc(Cl)cn2)CC1CCO` (stereo not given), the fluorescence artifact activation is 26.8% (active).

`CCOC(=O)N1CCC(Nc2cccc(SC)c2)CC1`: the fluorescence artifact activation is 97.8% (active).

`CC(NC(=O)COc1ccc(N(C)S(=O)(=O)c2ccccc2)cc1)c1ccccc1` (stereo not given): the fluorescence artifact activation is 0.07% (inactive).

As for `C=C(C)c1sc(-c2ccc(Cl)cc2)nc1C`, the fluorescence artifact activation was 0.11% (inactive).

With `CC1=CC(=C(C#N)c2nc3ccccc3s2)C=C(C)N1c1ccc(F)cc1`, the fluorescence artifact activation is 11.2% (inactive).

In the case of `CN1CCC/C1=C/C=C1\SC(=S)NC1=O`, the fluorescence artifact activation is 0.02% (inactive).

As for `CN(CC(=O)NCc1ccco1)S(=O)(=O)c1cccc2cccnc12`, the fluorescence artifact activation was 6.75% (inactive).

Regarding `COC(=O)c1sccc1NC(=O)CSCC(=O)O`, the fluorescence artifact activation was 0.05% (inactive).

For `COc1ccc(/C=c2\s/c(=C/C(=O)c3ccc(C)cc3)[nH]c2=O)c(OC)c1`, the fluorescence artifact activation was 0.16% (inactive).

Regarding `O=[n+]1c2c(n([O-])c3ccccc31)CCC2`, the fluorescence artifact activation was 8.78% (inactive).

With `O=C(NCc1ccc(F)cc1)c1cccc2c1C(=O)c1ccc(N3CCC(Cc4ccccc4)CC3)cc1S2(=O)=O`, the fluorescence artifact activation is 0.01% (inactive).

With `O=C(O)c1cccc2c1C(=O)c1ccc(N3CCCC3)cc1S2(=O)=O`, the fluorescence artifact activation is -0.07% (inactive).

Consider `CCC(C)NC(=O)C1CC(=O)N(CCc2ccc(F)cc2)C1` (stereo not given), for which the fluorescence artifact activation is 111% (active).

In the case of `CCc1ccccc1NC(=S)NCc1cccn1C`, the fluorescence artifact activation is -0.01% (inactive).

In the case of `Cc1cc([N+](=O)[O-])ccc1-c1ccc(/C=N/NC(=O)c2ccc(Br)o2)o1`, the fluorescence artifact activation is 0.29% (inactive).

On to `C=CCN1C=CC(=C/C=C(/C#N)C(=O)OCC)C=C1`, for which the fluorescence artifact activation was -0.04% (inactive).

With `Cc1ccccc1Cn1cccc1/C=C1/C(=N)N2C=CSC2=NC1=O`, the fluorescence artifact activation is 0.51% (inactive).

Regarding `COc1cccc(CNC(=O)CCS(=O)(=O)c2cc3c(cc2C)NC(=O)CO3)c1`, the fluorescence artifact activation is 0.09% (inactive).

As to `COc1ccc(N2CCN(c3ccc([N+](=O)[O-])cc3Cl)CC2)cc1`, the fluorescence artifact activation was 18.2% (active).

In the case of `CCn1cc([N+](=O)[O-])c(C(=O)Nc2ccn(Cc3ccccc3)n2)n1`, the fluorescence artifact activation is 1.63% (inactive).

On to `CN1C(=O)c2cccc3c(N(C)C)ccc(c23)C1=O`, for which the fluorescence artifact activation was 70.1% (active).

For the molecule `O=C(NCc1cccc(F)c1)c1cccc2c1C(=O)c1ccc(N3CCC(Cc4ccccc4)CC3)cc1S2(=O)=O`, the fluorescence artifact activation is 3.97% (inactive).

Consider `CC(=O)c1cccc(-n2c(CCC(=O)O)ccc2-c2ccccc2)c1`, for which the fluorescence artifact activation was 0.06% (inactive).

Turning to `Cc1noc(NS(=O)(=O)c2ccc(NC(=O)CSc3nc4c(cc3C#N)CCC4)cc2)c1C`, the fluorescence artifact activation was 0.31% (inactive).

On to `CC(C(=O)c1ccc(Br)cc1)[n+]1cccc2ccccc21` (stereo not given), for which the fluorescence artifact activation was 11.8% (active).

Turning to `Cc1ccc(N2C(=O)c3cccc4c(N)ccc(c34)C2=O)c2cccnc12`, the fluorescence artifact activation was 0.51% (inactive).

Turning to `COc1ccc(CCNC(=O)C2CC(c3c(Cl)cccc3Cl)=NO2)cc1` (stereo not given), the fluorescence artifact activation is -0.04% (inactive).

Take `Oc1[nH]c2ccccc2c1N=Nc1ccc(F)cc1`: the fluorescence artifact activation was 34.1% (active).

In the case of `Cc1cccc(NC(=O)c2ccc(C(=O)c3ccccc3)cc2)n1`, the fluorescence artifact activation is 1.13% (inactive).

Regarding `O=C1c2cccc3c(N4CCCCC4)ccc(c23)C(=O)N1c1cccc(O)c1`, the fluorescence artifact activation was 6.35% (inactive).

For the molecule `CC(=O)c1nnn(-c2nc(N3CCCC3)nc(N(c3ccccc3)c3ccccc3)n2)c1C`, the fluorescence artifact activation was 0.23% (inactive).

As to `Oc1[nH]c2ccc(Br)cc2c1N=Nc1ccc(F)cc1`, the fluorescence artifact activation is 5.56% (inactive).

Regarding `COCCn1c(SCC#N)nnc1-c1ccc([N+](=O)[O-])cc1`, the fluorescence artifact activation is -0.11% (inactive).

`CN1CCS/C1=C/C=C1\SC(=S)N(CC(=O)O)C1=O`: the fluorescence artifact activation was 18.9% (active).

Take `COc1ccccc1NS(=O)(=O)c1ccccc1C#N`: the fluorescence artifact activation was -0.04% (inactive).

Regarding `O=C(Cc1ccc(NC(=O)C2CCCN(C(=O)C3CCCCC3)C2)cc1)Nc1cccc(C(=O)N2CCCC2)c1` (stereo not given), the fluorescence artifact activation was 0.41% (inactive).

On to `COc1cc(NC(=O)CSc2ccccc2)c(C(=O)O)cc1OC`, for which the fluorescence artifact activation was 3.35% (inactive).

Turning to `CN(C)c1ccc(/C=C(/C(=O)c2ccc(Cl)cc2Cl)n2cncn2)cc1`, the fluorescence artifact activation was -0.05% (inactive).

As to `NC(=O)C1CCN(C(=O)c2ccc(-c3ccccc3)cc2)CC1`, the fluorescence artifact activation was 4.63% (inactive).

For `CC(C)(C)NCc1cc(Cl)ccc1OCc1cccs1`, the fluorescence artifact activation is 13.9% (active).

`CCCN1C(=O)/C(=C/C=C2\N(CC)c3ccccc3C2(C)C)SC1=S`: the fluorescence artifact activation was 0.48% (inactive).

Take `CN(C)c1ccc(/C=C/c2cc[n+](C)c3ccccc23)cc1`: the fluorescence artifact activation was 0.06% (inactive).

Regarding `CCCCOC(=O)Cn1c2ccc(OC)cc2c2nc3ccccc3nc21`, the fluorescence artifact activation was 0.92% (inactive).

For `COc1ccc(/C=C2\Oc3cc(OCC(=O)N4CCC[C@H]4CO)ccc3C2=O)c(OC)c1`, the fluorescence artifact activation is 0.23% (inactive).

In the case of `Oc1[nH]c2ccccc2c1N=Nc1ccccc1F`, the fluorescence artifact activation was -0.02% (inactive).

For `CNC(=S)N1N=C(c2ccc(Br)cc2)CC1c1ccc(N(C)C)cc1` (stereo not given), the fluorescence artifact activation is 5.89% (inactive).

With `Cc1nn(C)c(C(=O)N2CCc3ccccc32)c1Br`, the fluorescence artifact activation was 23.4% (active).

For the molecule `O=C(c1ccc(COc2ccccc2Br)o1)N1N=C(C(F)F)CC1(O)C(F)F` (stereo not given), the fluorescence artifact activation was 8.57% (inactive).

`COc1ccc2nc(C)cc(NCc3ccc(F)cc3)c2c1`: the fluorescence artifact activation was 0.15% (inactive).

In the case of `O=C(CS(=O)(=O)c1cn(Cc2ccc(F)cc2)c2ccccc12)N1CCOCC1`, the fluorescence artifact activation was -0.02% (inactive).

In the case of `CCOC(=O)c1[nH]cnc1C(=O)Nc1ccccn1`, the fluorescence artifact activation was 0.74% (inactive).

For the molecule `O=C(COC(=O)c1ccc(S(=O)(=O)N2CCCC2)cc1)NCc1ccco1`, the fluorescence artifact activation is 0.32% (inactive).

For `CCC(=O)N/C(=N/c1nc(C)cc(C)n1)Nc1ccccc1`, the fluorescence artifact activation was 0.29% (inactive).

In the case of `CS(=O)(=O)N(CC(=O)N/N=C/c1ccco1)c1ccccc1Br`, the fluorescence artifact activation is 48.6% (active).
